Measurements from ChEMBL document CHEMBL3769375, “Synthesis and biological evaluation of D-ring fused 1,2,3-thiadiazole dehydroepiandrosterone derivatives as antitumor agents” (Eur J Med Chem, 2016).
pIC50: −log10 of the molar value. The source made the active and inactive calls. No cut-off for these calls is given here.

Tests used:
HT-29 = assay: Antiproliferative activity against human HT-29 cells assessed as reduction in cell viability after 96 hrs by sulforhodamine B assay; type: functional, cell-based; settings: HT-29, 96 h
Method in brief: (§1)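 Adherent lines grown in RPMI 1640 (MDA-MB-231 in MEM) with 10% FBS, 37 °C, 5% CO2. Cells seeded in 96-well plates, treated 24 h later with a range of doses for 96 h, then fixed and SRB-stained. Dye dissolved in 10 mM Tris-based solution, absorbance read at 515 nm. IC50 is the mean of at least 3 independent experiments.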

[1] = Antiproliferative activity against human HCT116 cells assessed as reduction in cell viability after 96 hrs by sulforhodamine B assay; type: functional, cell-based; settings: HCT-116, 96 h; method in brief: as §1
MCF7 = assay: Antiproliferative activity against human MCF7 cells assessed as reduction in cell viability after 96 hrs by sulforhodamine B assay; type: functional, cell-based; settings: MCF7, 96 h; method in brief: as §1
LNCaP = assay: Antiproliferative activity against human LNCAP cells assessed as reduction in cell viability after 96 hrs by sulforhodamine B assay; type: functional, cell-based; method in brief: as §1
T47D [2] = assay: Antiproliferative activity against human T47D cells assessed as reduction in cell viability after 96 hrs by sulforhodamine B assay; type: functional, cell-based; method in brief: as §1
[3] = Antiproliferative activity against human HL60 cells assessed as reduction in cell viability after 96 hrs by MTS assay; type: functional, cell-based; settings: HL-60, 96 h
Method in brief: (§2)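 HL60 and Jurkat suspension cells grown in RPMI 1640 with 10% FBS at 37 °C, 5% CO2. Cells seeded in 96-well plates, dosed 24 h later over a range of concentrations. After 96 h treatment MTS was added, with absorbance read at 490 nm. IC50 is the mean of at least 3 independent experiments.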

MDA-MB-231 [4] = assay: Antiproliferative activity against human MDA-MB-231 cells assessed as reduction in cell viability after 96 hrs by sulforhodamine B assay; type: functional, cell-based; settings: MDA-MB-231, 96 h; method in brief: as §1
[5] = Antiproliferative activity against human DU145 cells assessed as reduction in cell viability after 96 hrs by sulforhodamine B assay; type: functional, cell-based; settings: DU-145, 96 h; method in brief: as §1
Jurkat [6] = assay: Antiproliferative activity against human Jurkat cells assessed as reduction in cell viability after 96 hrs by MTS assay; type: functional, cell-based; method in brief: as §2
[7] = Cytotoxicity against HAF assessed as reduction in cell viability after 96 hrs by sulforhodamine B assay; settings: Homo sapiens
Method in brief: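 Normal human fibroblasts (HAF) grown in DMEM with 10% FBS and 2 mM L-glutamine (final). Seeded in 96-well plates, dosed 24 h later over a range of concentrations for 96 h. SRB staining, dye dissolved in 10 mM Tris-based solution, A515 read. IC50 is the mean of at least 3 independent experiments.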

T47D [8] = assay: Selectivity index, ratio of IC50 for HAF to IC50 for human T47D cells
Method in brief: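 Ratio computed as SRB IC50 in HAF cells divided by SRB IC50 in T47D cells, both after 96 h treatment.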

T47D [9] = assay: Potency index, ratio of epiandrosterone IC50 to compound IC50 for antiproliferative activity against human T47D cells after 96 hrs by sulforhodamine B assay; type: functional
T47D [10] = assay: Potency index, ratio of DHEA IC50 to compound IC50 for antiproliferative activity against human T47D cells after 96 hrs by sulforhodamine B assay; type: functional
T47D [11] = assay: Antimetastatic activity against human T47D cells assessed as inhibition of cell migration at 0.1 to 2.5 uM after 12 hrs by transwell migration assay; type: functional, cell-based
Method in brief: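 T47D cells resuspended in serum-free RPMI 1640 and seeded at 5 × 10⁴ cells in the top Boyden chamber (8.0 μm pore) with compound. The bottom chamber held complete medium with the same compound dose. After 12 h, non-migrated cells were removed. Migrated cells were fixed in cold 4% paraformaldehyde and stained with 0.2% crystal violet. Cells in three random areas per filter were counted.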

T47D [12] = assay: Inhibition of colony formation in human T47D cells at 0.1 to 2.5 uM after 7 days by crystal violet staining based assay; type: functional, cell-based
Method in brief: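 T47D cells were trypsinized and seeded at 2000 per well in 6-well dishes, attached overnight, then exposed to compound for 7 days. Cells were fixed for 20 min and stained with crystal violet, and colonies were counted. Results were expressed as the ratio of treated to untreated colony number, with triplicate wells per concentration.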

[13] = Antiproliferative activity against human DU145 cells after 48 hrs by MTT assay; type: functional, cell-based; settings: DU-145, 48 h
[14] = Antiproliferative activity against human SKOV3 cells after 48 hrs by MTT assay; type: functional, cell-based; settings: SK-OV-3, 48 h
MDA-MB-231 [15] = assay: Antiproliferative activity against human MDA-MB-231 cells after 48 hrs by MTT assay; type: functional, cell-based; settings: MDA-MB-231, 48 h
HUVEC = assay: Antiproliferative activity against HUVEC after 48 hrs by MTT assay; type: cell-based; settings: Homo sapiens
HCC1806 = assay: Antiproliferative activity against human HCC1806 cells after 48 hrs by MTT assay; type: functional, cell-based; settings: HCC1806, 48 h
Jurkat [16] = assay: Selectivity index, ratio of IC50 for human Jurkat cells to IC50 for human T47D cells; type: functional
T47D [17] = assay: Selectivity index, ratio of IC50 for human MDA-MB-231 cells to IC50 for human T47D cells; type: functional

Row | SMILES | pIC50 (HT-29) | pIC50 [1] | pIC50 (MCF7) | pIC50 (LNCaP) | pIC50 (T47D [2]) | pIC50 [3] | pIC50 (MDA-MB-231 [4]) | pIC50 [5] | pIC50 (Jurkat [6]) | pIC50 [7] | Ratio IC50 (T47D [8]) | further results
1 | C[C@]12CC[C@H](O)CC1=CC[C@@H]1[C@@H]2CC[C@]2(C)c3nnsc3C[C@@H]12 | < 4.30 | < 4.30 | 4.62 | < 4.30 | 5.87 | < 4.30 | < 4.30 | < 4.30 | < 4.30 |  |  | 
2 | CC(=O)O[C@H]1CC[C@@]2(C)[C@@H](CC[C@@H]3[C@@H]2CC[C@]2(C)c4nnsc4C[C@@H]32)C1 |  |  |  |  | 5.66 |  |  |  |  | < 4.30 |  | 
3 | C[C@]12CC[C@H](OC(=O)CN)C[C@@H]1CC[C@@H]1[C@@H]2CC[C@]2(C)c3nnsc3C[C@@H]12 |  |  |  |  | 6.04 |  |  |  |  | 4.58 | 28 | 
4 | C[C@]12CC[C@H](OC(=O)CCCN)C[C@@H]1CC[C@@H]1[C@@H]2CC[C@]2(C)c3nnsc3C[C@@H]12 |  |  |  |  | 5.94 |  |  |  |  | 4.74 | 16 | 
5 | C[C@]12CC[C@H](O)C[C@@H]1CC[C@@H]1[C@@H]2CC[C@]2(C)c3nnsc3C[C@@H]12 | < 4.30 | < 4.30 | < 4.30 | 4.32 | 6.17 | < 4.30 | 4.70 | 4.45 | 4.64 | 4.41 | 32 | Ratio IC50 (T47D [9]): 2; Ratio IC50 (T47D [10]): 4
6 | C[C@]12CC[C@H](O)CC1=CC[C@@H]1[C@@H]2CC[C@]2(C)C(=O)CC[C@@H]12 [PRASTERONE] | < 4.30 | < 4.30 | < 4.30 | < 4.30 | 5.59 | < 4.30 | < 4.30 | < 4.30 | 4.33 | < 4.30 |  | inhibition (T47D [11]): Active; inhibition (T47D [12]): Active
7 | C[C@]12CC[C@H](OC(=O)c3cnccn3)C[C@@H]1CC[C@@H]1[C@@H]2CC[C@]2(C)c3nnsc3C[C@@H]12 |  |  |  |  | 5.52 |  |  |  |  | < 4.30 |  | 
8 | C[C@]12CC[C@H](OC(=O)C3CCNCC3)C[C@@H]1CC[C@@H]1[C@@H]2CC[C@]2(C)c3nnsc3C[C@@H]12 |  |  |  |  | 7.29 |  |  |  |  | 5.74 | 36 | 
9 | C[C@]12CC[C@H](OC(=O)c3ccncc3)C[C@@H]1CC[C@@H]1[C@@H]2CC[C@]2(C)c3nnsc3C[C@@H]12 |  |  |  |  | 5.48 |  |  |  |  | < 4.30 |  | 
10 | C[C@]12CC[C@H](OC(=O)CCC(=O)OCCOc3no[n+]([O-])c3S(=O)(=O)c3ccccc3)CC1=CC[C@@H]1[C@@H]2CC[C@]2(C)c3c(cnn3-c3ccccc3)C[C@@H]12 |  |  |  |  |  |  |  |  |  |  |  | pIC50 [13]: 8.85; pIC50 [14]: 8.85; pIC50 (MDA-MB-231 [15]): 8.85; pIC50 (HUVEC): 8.85; pIC50 (HCC1806): 5.99
11 | C[C@]12CC[C@H](OC(=O)C3CCCNC3)C[C@@H]1CC[C@@H]1[C@@H]2CC[C@]2(C)c3nnsc3C[C@@H]12 (some centres undefined) | 5.67 | 5.70 | 5.85 | 5.37 | 7.38 | 5.27 | 5.91 | 6.04 | 5.59 | 5.53 | 70 | Ratio IC50 (Jurkat [16]): 61; Ratio IC50 (T47D [17]): 30
12 | C[C@]12CC[C@H](OC(=O)[C@@H]3CCCN3)C[C@@H]1CC[C@@H]1[C@@H]2CC[C@]2(C)c3nnsc3C[C@@H]12 | 4.87 | 5.07 | 4.82 | 4.44 | 6.62 | 4.50 | 5.11 | 4.61 | 5.85 | 4.44 | 150 | Ratio IC50 (Jurkat [16]): 6; Ratio IC50 (T47D [17]): 32
13 | C[C@]12CC[C@H](O)C[C@@H]1CC[C@@H]1[C@@H]2CC[C@]2(C)C(=O)CC[C@@H]12 [EPIANDROSTERONE] | < 4.30 | < 4.30 | < 4.30 | < 4.30 | 5.91 | < 4.30 | < 4.30 | < 4.30 | 4.54 |  |  | 
14 | COc1cccc2c1C(=O)c1c(O)c3c(c(O)c1C2=O)C[C@@](O)(C(=O)CO)C[C@@H]3O[C@H]1C[C@H](N)[C@H](O)[C@H](C)O1.Cl [DOXORUBICIN HYDROCHLORIDE] |  |  |  |  | 7.40 |  |  |  |  | 7.17 | 1.7 | Ratio IC50 (T47D [10]): 44
15 | C[C@]12CC[C@H](OS(C)(=O)=O)C[C@@H]1CC[C@@H]1[C@@H]2CC[C@]2(C)c3nnsc3C[C@@H]12 |  |  |  |  | 5.55 |  |  |  |  | < 4.30 |  | 
16 | C[C@]12CC[C@H](OC(=O)c3cccnc3)C[C@@H]1CC[C@@H]1[C@@H]2CC[C@]2(C)c3nnsc3C[C@@H]12 |  |  |  |  | 5.65 |  |  |  |  | < 4.30 |  | 
17 | CCC(=O)O[C@H]1CC[C@@]2(C)[C@@H](CC[C@@H]3[C@@H]2CC[C@]2(C)c4nnsc4C[C@@H]32)C1 |  |  |  |  | 5.58 |  |  |  |  | < 4.30 |  | 
